# Bioassay records (PubChem)
# This is a sample that favours compounds with a hit; in the whole collection about 1% have one here.
# Thrombin inh: thrombin (human) inhibition; P00734; alpha-thrombin, Boc-VPR-AMC fluorogenic substrate cleavage; inhibition, % at 5 µM; 0.26% of 220,000 active; AID 1046;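 active = inhibition at or above 40%; inactive = inhibition below 40%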;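 note: 0% = enzyme with no compound and 100% = wells without enzyme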
#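 Test system: human alpha-thrombin; medium: pH 7.5 Tris-saline with Tween 20; times: reaction at room temperature; signal: AMC fluorescence at 355 nm excitation and 460 nm emission; also added: Boc-VPR-AMC substrate, 15 µM final; dosing: one concentration per compound, 5 µM, with 0.2% DMSO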
# FXIIa inh: blocks human coagulation factor XIIa protease activity; P00748; purified FXIIa, Boc-QGR-AMC fluorogenic substrate, 2 h; inhibition, % at 5 µM; 0.3% of 220,000 active; AID 800; in the data active = inhibition above about 40%;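 note: 0% = enzyme with no compound and 100% = blank without enzyme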
# hK5 inh: inhibitors of human kallikrein 5 | AID 873 | recombinant hK5, fluorogenic AMC substrate cleavage | 0.59% of 210,000 active | inhibition, % at 5 µM;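 active = inhibition of 40% or more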;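 note: 0% = enzyme controls without compound and 100% = no-enzyme blanks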
# FXIa inh: blocks human coagulation factor XIa protease activity; P03951; purified FXIa, Boc-Glu-Ala-Arg-AMC fluorogenic substrate; inhibition, % at 5 µM; 0.14% of 220,000 active;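 active = inhibition of at least 40%; inactive = inhibition below 40%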;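 note: fluorescence of freed AMC excited at 355 nm; 0% = enzyme without compound and 100% = no enzyme blank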
# Target sequence (P03951 19-387 limits assumed): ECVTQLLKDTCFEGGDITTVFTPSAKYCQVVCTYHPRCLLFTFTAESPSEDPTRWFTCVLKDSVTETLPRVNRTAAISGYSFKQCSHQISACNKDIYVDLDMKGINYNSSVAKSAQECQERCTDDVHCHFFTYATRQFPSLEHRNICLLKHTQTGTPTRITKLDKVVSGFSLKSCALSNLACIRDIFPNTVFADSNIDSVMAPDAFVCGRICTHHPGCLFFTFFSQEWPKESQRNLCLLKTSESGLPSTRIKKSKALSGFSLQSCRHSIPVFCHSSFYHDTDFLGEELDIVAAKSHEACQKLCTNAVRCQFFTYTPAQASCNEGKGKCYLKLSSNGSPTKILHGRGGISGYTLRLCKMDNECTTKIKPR
# Target sequence (P03951 388-625 limits assumed): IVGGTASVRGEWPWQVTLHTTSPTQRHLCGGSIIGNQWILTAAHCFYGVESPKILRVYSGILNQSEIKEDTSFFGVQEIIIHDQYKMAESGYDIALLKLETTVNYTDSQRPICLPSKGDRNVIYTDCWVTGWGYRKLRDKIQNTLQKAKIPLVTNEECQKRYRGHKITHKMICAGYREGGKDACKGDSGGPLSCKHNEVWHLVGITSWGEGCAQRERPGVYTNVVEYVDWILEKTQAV
# * marks the source's active call; other numbers are inactive results; / = no result shown.
SMILES,Thrombin inh,FXIIa inh,hK5 inh,FXIa inh
COc1ccc(N2CCCn3c2nc2c3c(=O)n(Cc3ccc(C)cc3)c(=O)n2C)c(OC)c1,18,54*,21,11
O=C(Oc1cccc2cccnc12)c1ccco1,1,13,-18,3
C/C(CC(=O)Nc1cccc(C(F)(F)F)c1)=N/NC(=O)C(=O)NCCO,-1,8,2,5
COCCNC(=O)C(c1ccc(C)o1)N(C(=O)c1snc(C(N)=O)c1N)c1ccc(C)c(C)c1 (stereo not given),20,26,44*,12
COc1ccc(S(=O)(=O)N2CCOCC2)cc1NC(=O)COC(=O)C1=COCCO1,10,16,8,4
Cc1ccc(S(=O)(=O)N(CC(=O)NCCC2=CCCCC2)Cc2ccccc2)cc1,5,42*,-15,12
Cc1[nH]c2ccccc2c1NC(=O)CN1CCN(C(=O)c2ccco2)CC1,35,59*,20,38
O=C(CN1C2=NCCN2c2ccccc21)c1ccc(Br)s1,-11,2,2,0
O=C(Nc1ncc(Cc2ccccc2)s1)c1cccs1,0,42*,-15,34
Cc1ccc(C(=O)n2c(-c3ccccc3)cnc2SCC(=O)Nc2ccccc2)cc1,16,19,4,18
CCOC(=O)c1cncc(O)c1,-4,0,-2,-6
COc1ccccc1CNC(=O)c1cn(C)c2ccc(S(=O)(=O)N3CCCC3)cc2c1=O,45*,6,-6,-4
CC1CC(=O)Nc2ccccc2N1C(=O)Nc1ccc(F)cc1 (stereo not given),10,11,55*,27
CC1=C(C(=O)OCCOc2ccccc2)C(c2ccsc2)NC(=O)N1C (stereo not given),8,38,34,54*
CCOC(=O)C1CCCN(C(=O)CSc2nccn2C)C1 (stereo not given),0,18,5,5
Cc1cc(C(=O)Nc2ccc(N3CCOCC3)cc2)c2ccccc2n1,0,44*,1,11
CCC(C)(C(=O)NC1CCCCC1)N(Cc1cccs1)C(=O)Cc1cccs1 (stereo not given),-8,-17,-14,-10
Cc1ccccc1NC(=O)c1cc(C(=O)c2cc(Cl)ccc2O)cn(-c2ccccc2C)c1=O,-6,10,-10,0
O=S(=O)(CCNCc1cccs1)c1ccc(Cl)cc1,-7,-1,50*,-4
O=C(COc1ccccc1)Nc1ccc(Cl)cn1,-6,5,-4,-2
O=C(CCC(=O)OCc1ccc(C(=O)Oc2ccc(Cl)cc2)cc1)Nc1ccccc1,12,35,52*,1
Cc1cc(N/N=C/c2ccccc2Br)nc2ccccc12,19,32,42*,18
CC(=O)n1nc(-c2cccnc2)nc1NCc1cccs1,/,8,2,1
Cn1c(=O)c2c(nc(N/N=C/c3cccs3)n2C)n(C)c1=O,-4,9,-7,4
COCCNc1nnc(SCC(=O)c2c[nH]c3ccccc23)s1,101*,25,39,8
SMILES,Thrombin inh,FXIIa inh,hK5 inh,FXIa inh
O=C(CC1CC2CCC1C2)Nc1nc(-c2ccccn2)cs1 (stereo not given),19,21,87*,28
O=C(CS(=O)(=O)c1ccc2ccccc2c1)Nc1ccccc1Cl,16,20,58*,11
COc1ccc(C(=O)NNC2=CC(=O)CC(C)(C)C2)cc1,15,12,49*,14
COC(=O)/C(=C/Nc1ccc(O)cc1)[N+](=O)[O-],0,13,14,-2
CCN(c1ccccc1)S(=O)(=O)c1ccc(C(=O)Nc2nnc(COC)o2)cc1,23,55*,13,11
O=C1CC(C(=O)Nc2ccccc2)C2(CCCC2)O1 (stereo not given),-4,-13,-7,-16
CN(C)S(=O)(=O)N1CCc2ccccc21,24,23,72*,10
Cc1csc(/C(=N\O)c2csc(C)n2)n1,4,8,7,7
CCCCc1nc2ccccc2c(NC(=O)CNC(C)(C)C)c1CCC,42*,14,38,6
Cc1ccc(N(CC(=O)N/N=C/c2ccc(OC3CSC3)cc2)S(=O)(=O)c2ccccc2)cc1,-3,6,-10,-3
CCOC(=O)C1CCCN(c2c(N3CCC(N4CCCCC4)CC3)c(=O)c2=O)C1 (stereo not given),-1,12,-4,4
